High-throughput results (PubChem BioAssay)
OX1R antag-1: antagonists of human orexin 1 receptor; O43613; CHO/OX1R cells, Fluo-8 calcium fluorescence, orexin A; inhibition, % at 5 µM; 330,000 compounds, 0.43% hits; AID 434989;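 active means inhibition above its plate's threshold, mean inhibition of all tested compounds on the plate plus 3 SD, cut at about 37% in these data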;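 further: 0% = orexin A challenge wells and 100% = SB-334867-A antagonist wells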
OX1R antag-2: antagonists of human orexin 1 receptor (OX1R). inhibition, % at 6.6 µM. O43613. 330,000 compounds, 1.8% hits. OX1R-expressing cells, FRET antagonist read-out; in the data active means inhibition mostly above about 38%, no sharp cut-off; inactive means mostly below about 40%;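 further: 0% = agonist challenge alone and 100% = reference antagonist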
TAAR1 agonist: agonists of human TAAR1; CHO RD-HGA16 TAAR1, Fluo-8 calcium fluorescence; vehicle wells 0%, saturating PEA agonist 100%; activation, % at 3 µM; AID 624467; Q96RJ0; 360,000 compounds, 0.99% hits;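 active means activation above the mean activation of all test compounds in the run plus 3 SD, cut at about 38% in these data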
Target sequence (Q96RJ0 whole entry, looked up): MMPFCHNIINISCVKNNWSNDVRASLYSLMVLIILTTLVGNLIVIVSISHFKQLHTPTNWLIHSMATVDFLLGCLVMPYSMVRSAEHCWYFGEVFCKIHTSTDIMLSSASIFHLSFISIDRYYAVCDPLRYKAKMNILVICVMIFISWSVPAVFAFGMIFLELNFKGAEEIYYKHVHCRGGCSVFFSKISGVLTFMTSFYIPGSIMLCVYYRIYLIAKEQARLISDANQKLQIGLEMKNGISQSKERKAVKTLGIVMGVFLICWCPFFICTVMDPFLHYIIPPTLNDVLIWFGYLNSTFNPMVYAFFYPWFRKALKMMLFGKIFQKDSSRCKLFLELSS
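Test system: RD-HGA16 (CHO) cells co-expressing Gα16 and hTAAR1 / Benchmarks: DMSO vehicle as 0%, PEA at EC100 as 100% / Repeats: no replicates (n 1) / Measure: % activation from peak over basal fluorescence ratio, DMSO-to-PEA scaled / Timing: 17-24 h plating, Fluo-8 75 min 37 °C, 30 min RT / Technique: kinetic Fluo-8 calcium fluorescence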
CHO parental Ca: signal in parental CHO cells, OX1R antagonist counter-screen; parental CHO-K1, ATP-induced calcium, Fluo-8 fluorescence; inhibition, % at 5.6 µM; 330,000 compounds, 0.63% hits;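 active means inhibition above that plate's mean sample inhibition plus 3 SD, cut at about 26% in these data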;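 further: 0% = ATP-challenged DMSO wells and 100% = DMSO wells without ATP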
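test system = CHO parental line | reagent = ATP stimulus | measured by = intracellular calcium via Fluo-8 no-wash fluorescent dye | control set = ATP and no-ATP DMSO wells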
TAAR1 antagonist: antagonists of human TAAR1; Q96RJ0; CHO RD-HGA16 TAAR1, Fluo-8 calcium fluorescence, antagonist; 360,000 compounds, 1.5% hits; inhibition, % at 3 µM;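 active means inhibition above a per-plate cutoff, the mean inhibition of test compounds on that plate plus 3 SD, cut at about 49% in these data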;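 further: 0% = DMSO plus EC80 beta-PEA response and 100% = DMSO alone without agonist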
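test system = CHO RD-HGA16 cells bearing hTAAR1 | replication = singlicate | controls = DMSO-only wells and EC80 β-PEA-stimulated wells | reagent = EC80 β-phenethylamine stimulus | read-out basis = percent inhibition of PEA-evoked calcium signal, max/basal emission ratio | schedule = seeding 17-24 h prior, 75-min 37 °C, 30-min RT dye loading | signal = kinetic Fluo-8 calcium fluorescence measurement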
nonsel antag count: nonselective antagonism, TAAR1 counter-screen; shares compounds with TAAR1 antagonist; counterscreen cell line, calcium fluorescence, antagonist mode; inhibition, % at 3 µM; 2,400 compounds, 77% hits; AID 651780; in the data active means inhibition above about 22%;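 further: CHO-Ga16 host cells stimulated with ATP at an EC80 level; 0% = agonist EC80 plus vehicle and 100% = vehicle without agonist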
TAAR1 antag conf: human TAAR1 antagonism, confirmed. shares compounds with TAAR1 antagonist. TAAR1-expressing cells, fluorescence antagonist read-out. inhibition, % at 3 µM. 2,400 compounds, 40% hits. AID 651785; in the data active means inhibition above about 49%;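 further: CHO-Ga16 host cells challenged with agonist PEA near its EC80; 0% = agonist at EC80 plus vehicle and 100% = vehicle with no agonist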
Ga16 ag counter: nonselective Ga16 agonist in TAAR1 antagonist counter-screen | shares compounds with TAAR1 antagonist | Ga16-expressing cells, calcium fluorescence, agonist counterscreen | activation, % at 3 µM | 2,400 compounds, 18% hits; in the data active means activation above about 12%;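 further: 0% = vehicle wells and 100% = saturating stimulus response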
TAAR1 ag counter: activates human TAAR1 in antagonist counter-screen; shares compounds with TAAR1 antagonist; 2,400 compounds, 2% hits; activation, % at 3 µM; AID 651955; hTAAR1 cell line, fluorescence activation, agonist mode; in the data active means activation above about 37%;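 further: CHO cells stably expressing TAAR1 with calcium dye readout; 0% = DMSO vehicle and 100% = full agonist response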
An asterisk follows results filed as active; / = no result shown. In the library only some 3.9% were active in any assay of this set; here they are far more common.

SMILES | OX1R antag-1 | OX1R antag-2 | TAAR1 agonist | CHO parental Ca | TAAR1 antagonist | nonsel antag count | TAAR1 antag conf | Ga16 ag counter | TAAR1 ag counter
CN(c1ccccc1)S(=O)(=O)c1cccc(NC(=O)c2cc(=O)c3ccccc3o2)c1 | -3.1 | 34.6 | 19.0 | -11.8 | 74.3* | 40.3* | 56.6* | 11.5* | 7.0
Oc1cc(NCc2ccc(F)cc2)cc2cccnc12 | -20.2 | 21.4 | 4.9 | -17.2 | -14.1 | / | / | / | /
NC(=O)c1c(N)[nH]c(C(=O)c2ccccc2)c1-c1ccccc1Br | / | / | 5.4 | / | -3.0 | / | / | / | /
O=C(Nc1nc2ccccc2[nH]1)c1cccc(Cl)c1 | -20.5 | 19.5 | 0.1 | -10.0 | 3.6 | / | / | / | /
CC(C)(C)OC(=O)NCCCCCNC(=O)c1[nH]cnc1C(=O)Nc1ccc(Cl)cc1 | -26.6 | -1.4 | 15.0 | -12.5 | 55.3* | 26.5* | 41.9 | 4.7 | 3.4
COc1ccc(C2=NOC(C(=O)N3CCN(c4ccccc4OC)CC3)C2)cc1 (stereo unspecified) | -35.3 | -2.8 | 9.9 | -16.2 | 50.9* | 21.1 | 23.1 | 7.9 | 8.3
COc1ccc(C(O)c2ncc(-c3cccc4ccccc34)[nH]2)cc1F (stereo unspecified) | / | / | 14.6 | / | 4.6 | / | / | / | /
C=CCOC(=O)C1=C(C)NC(SCC(=O)Nc2nccs2)=C(C#N)C1c1cccs1 (stereo unspecified) | -9.6 | 25.6 | 17.8 | -11.8 | 52.8* | 18.8 | 37.6 | 11.3 | 24.7
Nc1nc2c(ncn2[C@@H]2O[C@H](C(=O)N[C@H](Cc3ccccc3)C(=O)NCCCc3ccccc3)[C@@H](O)[C@H]2O)c(=O)[nH]1 | / | / | 1.1 | / | -30.8 | / | / | / | /
O=C(CCc1ccccc1)N[C@@H]1c2ccccc2CC[C@@H]1OCc1ccccc1 | 10.6 | 22.1 | 8.6 | -21.0 | 52.9* | 10.5 | 15.7 | -0.9 | -1.8
CCN(CC)c1ncnc2scc(C3COc4ccccc4O3)c12 (stereo unspecified) | -22.0 | 14.6 | 6.6 | -8.1 | 53.2* | 8.5 | 36.5 | 3.3 | 8.7
CCN(C[C@H]1N[C@@](CC)(C(=O)OC)[C@H]2C(=O)N(Cc3ccccc3)C(=O)[C@@H]12)C(=O)c1ccccc1 | -31.5 | -1.6 | 17.1 | -16.5 | 50.1* | 24.7* | 42.9 | 10.7 | 12.5
CCOc1ccc(NS(=O)(=O)c2cccc(C(=O)N3CCN(C/C=C/c4ccccc4)CC3)c2)cc1 | / | / | 9.7 | / | 33.0 | / | / | / | /
CC(C)(C)OC(=O)NCCCCCNC(=O)c1[nH]cnc1C(=O)Nc1ccccc1 | -9.2 | 10.0 | 13.4 | -15.4 | 57.3* | 18.6 | 31.4 | 5.6 | 9.6
O=C(NCC1CCCO1)c1cn(Cc2ccccc2Cl)nc1-c1ccccc1 (stereo unspecified) | / | / | 0.6 | / | -12.8 | / | / | / | /
COc1cccc(N2CC(C(=O)Nc3c(C(N)=O)oc4ccccc34)CC2=O)c1 (stereo unspecified) | -13.5 | 20.8 | 4.8 | -18.9 | -9.2 | / | / | / | /
CC(SCc1ccccc1)C(=O)Nc1ccc(F)cc1 (stereo unspecified) | -22.6 | 25.8 | -2.2 | -10.8 | -3.6 | / | / | / | /
O=C1NC[C@H](Cc2ccccc2)N(C[C@@H]2CCCN2C[C@H](Cc2ccc(O)cc2)N2C[C@H](Cc3ccccc3)N(CC3CCCCCC3)C(=O)C2=O)C1=O | / | / | 0.6 | / | 8.1 | / | / | / | /
CCOC(=O)N1CCN(C(=O)CNC(=O)c2nn(-c3ccc(OC)c(Cl)c3)c(=O)c3ccccc23)CC1 | -13.6 | 29.5 | 16.2 | -23.9 | 62.0* | 32.2* | 43.8 | 6.5 | 9.0
COc1ccccc1NC(=O)Nc1nnc(CC(=O)Nc2ccccc2)s1 | -0.8 | 5.7 | 2.8 | 14.1 | 0.5 | / | / | / | /
